These results are taken from the array DNA melting data of Ke et al. (doi:10.1101/2024.01.08.574731).

Series [1] can be described thus: folding enthalpy; higher = less favourable; fluorescence melt of hairpins on a sequencing array, two-state fit. Particulars: sodium 0.088 M. The method, boiled down: (§1)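 Library hairpins on a sequenced MiSeq flow cell carried annealed Cy3 and quencher oligos, and their Cy3 fluorescence was imaged in 50 mM Na-HEPES pH 8.0 with 25 mM NaCl, in 2.5 °C steps up to 60 °C. Signals were normalised to Cy3 before quenching and to control constructs. Melting temperature and folding enthalpy were obtained from bootstrapped two-state fits, combined by inverse-variance weighting across four replicates, and the fitted temperatures were then raised by 9.35 °C to match UV melts.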

Series [2] in a line: melting temperature; fluorescence melt of hairpins on a sequencing array, two-state fit, raised by 9.35 °C to match UV melts. The note with it: sodium 0.088 M. The gist of the method:
as §1

For the sequence GGTATTACGAAAGTAACC (((..(((....)))))), the folding enthalpy in series [1] was -13.4 kcal/mol. In addition, the Tm in series [2] stood at 27.5 °C.
On the same counts, the results for GGTATTCCGAAAGGAACC (((..(((....)))))) are -12.8 kcal/mol and 29.4 °C.
On to GGTATTGGAAACAATGCC ((.((((....)))).)), for which the folding enthalpy in series [1] is -37.1 kcal/mol. Moreover, the Tm in series [2] was found to be 47.7 °C.
The corresponding values for GGTATTGGAAACAGTACC ((((.((....)).)))) are -32.2 kcal/mol and 39.6 °C.
Regarding GGTCAACCGAAAGGTACC (((..(((....)))))), the folding enthalpy in series [1] was -15.9 kcal/mol. The Tm in series [2] worked out at 35.1 °C.
On the same counts, the results for GGTCAACGAAAGTTACC (((.(((....)))))) are -20.6 kcal/mol and 38.2 °C.
For the sequence GGTCACCCGAAAGGGACC (((..(((....)))))), in series [1], the folding enthalpy is -17.7 kcal/mol. For the same sequence, in series [2], the Tm came out at 48.6 °C.
The corresponding values for GGTCACGAAAGTGCGACC ((((((....)))..))) are -17.7 kcal/mol and 40.8 °C.
The corresponding values for GGTCACGAAAGTGTTACC ((((((....)))..))) are -17.1 kcal/mol and 38.2 °C.
On the same counts, the results for GGTCACGGAAACGTAACC (((.(((....))).))) are -31.5 kcal/mol and 42.1 °C.
As to GGTCAGAAATGACC (((((....))))), the folding enthalpy in series [1] is -28.2 kcal/mol. Besides, the Tm in series [2] came out at 53.6 °C.
Consider GGTCAGCGAAAGCTCACC (((.(((....))).))), for which the folding enthalpy in series [1] was -18.9 kcal/mol. In addition, in series [2], the Tm is 41.7 °C.
The corresponding values for GGTCAGGCGAAAGCCACC (((..(((....)))))) are -11.2 kcal/mol and 35.6 °C.
As to GGTCAGGGAAACCTGATC (.(((((....))))).), the folding enthalpy in series [1] was -27.2 kcal/mol. For the same sequence, the Tm in series [2] worked out at 48.5 °C.
On the same counts, the results for GGTCAGGGAAACTTGACC (((((.(....).))))) are -37.9 kcal/mol and 49.5 °C.
On the same counts, the results for GGTCATGGAAACATAACC (((.(((....))).))) are -18.5 kcal/mol and 31.6 °C.
On the same counts, the results for GGTCATGGAAACATGATC (.(((((....))))).) are -31.5 kcal/mol and 47 °C.
Take GGTCCAGCGAAAGCTACC (((..(((....)))))): the folding enthalpy in series [1] was -10.7 kcal/mol. The Tm in series [2] was found to be 30.1 °C.
For GGTCCAGGAAACCAGACC ((((..(....)..)))), the folding enthalpy in series [1] is -23.1 kcal/mol. In addition, the Tm in series [2] turned out to be 34.5 °C.
On the same counts, the results for GGTCCAGGAAACTGGATC (.(((((....))))).) are -32.1 kcal/mol and 49.7 °C.
On the same counts, the results for GGTCCAGGAAACTGGGTC (..((((....))))..) are -15.3 kcal/mol and 39.5 °C.
The corresponding values for GGTCCCACGAAAGTGACC (((..(((....)))))) are -15.8 kcal/mol and 36.8 °C.
For GGTCCCCGAAAGGGACC (((.(((....)))))), the folding enthalpy in series [1] is -30.6 kcal/mol. In addition, the Tm in series [2] was found to be 68.4 °C.
Take GGTCCCGAAAGGGACACC ((((((....)))..))): the folding enthalpy in series [1] was -8.21 kcal/mol. For the same sequence, the Tm in series [2] came to 54.5 °C.
On the same counts, the results for GGTCCCGAAAGGGCGACC ((((((....)))..))) are -14.3 kcal/mol and 46 °C.
The corresponding values for GGTCCCGAAAGGGGGACC ((((((....)))..))) are -25.4 kcal/mol and 59.2 °C.
On the same counts, the results for GGTCCCGAAAGGGTAACC ((((((....)))..))) are -18 kcal/mol and 42.2 °C.
Consider GGTCCCGAAAGGGTGACC ((((((....)))..))), for which the folding enthalpy in series [1] is -19.6 kcal/mol. Also, the Tm in series [2] was 48 °C.
Turning to GGTCCCGCGAAAGCGACC (((..(((....)))))), the folding enthalpy in series [1] is -11.3 kcal/mol. Also, the Tm in series [2] worked out at 37.7 °C.
The corresponding values for GGTCCCGGAAACGAGACC ((((.((....)).)))) are -32 kcal/mol and 49.6 °C.
With GGTCCCGGAAACGGAACC (((.(((....))).))), the folding enthalpy in series [1] was -36 kcal/mol. Also, the Tm in series [2] is 48 °C.
As for GGTCCGGCGAAAGCCACC (((..(((....)))))), the folding enthalpy in series [1] was -8.92 kcal/mol. The Tm in series [2] was determined as 27.1 °C.
The corresponding values for GGTCCGGGAAACCGGATC (.(((((....))))).) are -24 kcal/mol and 58.9 °C.
Regarding GGTCCTCGAAAGAGCACC (((.(((....))).))), the folding enthalpy in series [1] was -27.1 kcal/mol. For the same sequence, the Tm in series [2] was 38.5 °C.
The corresponding values for GGTCCTCGAAAGAGTACC (((.(((....))).))) are -31.1 kcal/mol and 43.4 °C.
On the same counts, the results for GGTCCTGAAAAGGACC ((((((....)))))) are -30.9 kcal/mol and 68.2 °C.
On the same counts, the results for GGTCCTGGAAACAGGGCC ((.((((....)))).)) are -46.3 kcal/mol and 60.8 °C.
Consider GGTCCTGGAAACGGGACC (((((.(....).))))), for which, in series [1], the folding enthalpy was -57.4 kcal/mol. Besides, the Tm in series [2] came to 57.3 °C.
The corresponding values for GGTCGACGAAAGTCACC (((.(((....)))))) are -16.2 kcal/mol and 50.9 °C.
On the same counts, the results for GGTCGACGAAAGTCCACC (((.(((....))).))) are -25.6 kcal/mol and 43.9 °C.
Regarding GGTCGAGGAAACTCAACC (((.(((....))).))), the folding enthalpy in series [1] is -29.5 kcal/mol. Further, the Tm in series [2] amounted to 37 °C.
On the same counts, the results for GGTCGCCGAAAGGCAACC (((.(((....))).))) are -24.6 kcal/mol and 56.1 °C.
The corresponding values for GGTCGCGAAAGCGAAACC ((((((....)))..))) are -11.9 kcal/mol and 50 °C.
For GGTCGCGAAAGCGAACC ((((((....))).))), the folding enthalpy in series [1] was -15.2 kcal/mol. In addition, the Tm in series [2] came out at 67.3 °C.
On the same counts, the results for GGTCGCGAAAGCGCACC ((((((....))).))) are -20.8 kcal/mol and 60.3 °C.
Consider GGTCGCGGAAACGCGATC (.(((((....))))).), for which the folding enthalpy in series [1] was -17.6 kcal/mol. Besides, in series [2], the Tm is 63.7 °C.
GGTCGGCGAAAGCCAACC (((.(((....))).))): the folding enthalpy in series [1] is -21 kcal/mol. In series [2], the Tm was found to be 55.3 °C.
On the same counts, the results for GGTCGGCGAAAGCCCACC (((.(((....))).))) are -21.7 kcal/mol and 46.9 °C.
The corresponding values for GGTCGGCGAAAGCCTACC (((.(((....))).))) are -25.9 kcal/mol and 53.5 °C.
On the same counts, the results for GGTCGGGGAAACTCGACC (((((.(....).))))) are -42.8 kcal/mol and 58 °C.
GGTCGTCGAAAGACAACC (((.(((....))).))): the folding enthalpy in series [1] is -26.1 kcal/mol. Besides, the Tm in series [2] came out at 48.9 °C.
The corresponding values for GGTCGTCGAAAGACACC (((.(((....)))))) are -22.1 kcal/mol and 52.1 °C.
On the same counts, the results for GGTCGTGGAAACACGGTC (..((((....))))..) are -15.8 kcal/mol and 41.4 °C.
On the same counts, the results for GGTCGTGGAAACATGGCC ((.(.((....)).).)) are -24 kcal/mol and 45.8 °C.
As for GGTCTACGAAAGTACACC (((.(((....))).))), the folding enthalpy in series [1] is -22 kcal/mol. Also, in series [2], the Tm was 35.8 °C.
The corresponding values for GGTCTACGAAAGTATACC (((.(((....))).))) are -35.5 kcal/mol and 42.2 °C.
On the same counts, the results for GGTCTCACGAAAGTGACC (((..(((....)))))) are -14.5 kcal/mol and 37.9 °C.
Take GGTCTCGAAAGAGAACC ((((((....))).))): the folding enthalpy in series [1] is -19 kcal/mol. The Tm in series [2] is 50 °C.
The corresponding values for GGTCTCGAAAGAGCGACC ((((((....)))..))) are -18.1 kcal/mol and 37.3 °C.
GGTCTCGAAAGAGGACC ((((((....))).))): in series [1], the folding enthalpy is -28.3 kcal/mol. Moreover, the Tm in series [2] worked out at 49.5 °C.
The corresponding values for GGTCTCGAAAGAGTACC ((((((....))).))) are -24.3 kcal/mol and 46.8 °C.
The corresponding values for GGTCTCGAAAGAGTTACC ((((((....)))..))) are -17.3 kcal/mol and 32.3 °C.
On the same counts, the results for GGTCTCGCGAAAGCGACC (((..(((....)))))) are -9.72 kcal/mol and 33.2 °C.
As to GGTCTGACGAAAGTCACC (((..(((....)))))), the folding enthalpy in series [1] was -10.4 kcal/mol. The Tm in series [2] was 27.8 °C.
On the same counts, the results for GGTCTGCCGAAAGGCACC (((..(((....)))))) are -6.75 kcal/mol and 28.8 °C.
On the same counts, the results for GGTCTGGGAAACCAGACC (((((((....))))))) are -47.2 kcal/mol and 67.7 °C.
On the same counts, the results for GGTCTGGGAAACCAGGCC ((.((((....)))).)) are -47.6 kcal/mol and 56.9 °C.
Regarding GGTCTGGGAAACCAGGTC (..((((....))))..), the folding enthalpy in series [1] was -14.3 kcal/mol. The Tm in series [2] amounted to 34.9 °C.
On the same counts, the results for GGTCTGGGAAACCGGATC (.((.((....)).)).) are -23.2 kcal/mol and 40 °C.
The corresponding values for GGTCTGGGAAACTGGACC ((((..(....)..)))) are -31.1 kcal/mol and 45.1 °C.
The corresponding values for GGTCTTACGAAAGTAACC (((..(((....)))))) are -10.7 kcal/mol and 25.7 °C.
Consider GGTCTTCCGAAAGGAACC (((..(((....)))))), for which, in series [1], the folding enthalpy was -10.5 kcal/mol. Also, the Tm in series [2] was determined as 26.5 °C.
On the same counts, the results for GGTCTTGGAAACAAGATC (.(((((....))))).) are -25.7 kcal/mol and 44.5 °C.
